Sampled rows, rich in hits. Any-hit rate of the full collection: about 2.6%.
SIAE primary – inhibitors of human sialic acid acetylesterase SIAE; Q9HAT2; SIAE FP-Rh probe binding, fluorescence polarization; inhibition, % at 9.66 µM; 370,000 tested, 0.69% active; AID 1053197;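 active = inhibition above a cutoff: mean of compounds within the control limits plus 3 SD of those, cut at about 17% in these data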;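 also: 0% = plate median of compound wells and 100% = probe without SIAE protein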
ABHD4 inh – ABHD4 (mouse) inhibition, primary FP screen; 370,000 tested, 0.54% active; inhibition, % at 8.92 µM; purified mABHD4, FP-Rh probe fluorescence polarization;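 active = inhibition exceeding the mean over every tested compound plus 3 SD, cut at about 30% in these data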;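 also: 0% = plate median of compound wells and 100% = S159A mutant with DMSO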
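Assay system: mABHD4 protein; medium: HEPES pH 7.0, NaCl, Pluronic buffer; dosing: 8.92 µM, single dose; schedule: 45 min + 60 min at 25 °C; signal: FP readout, ex 525 nm / em 598 nm; read-out: normalized percent inhibition of probe labeling; repeats: single replicate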
TCR CD3 inh – blocks the human TCR-CD3 interaction; TAMRA-labeled TCR probe fluorescence, biochemical; inhibition, % at 9.4 µM; 360,000 tested, 0.37% active; in the data active = inhibition above about 19%;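 also: recombinant mutant TCR 2C K166C tagged with TAMRA read by polarization; 0% = receptor in buffer alone and 100% = receptor with positive control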
HTRA1 inhibitor – blocks human HTRA1 serine peptidase. recombinant HTRA1, FP-rhodamine activity-based probe, fluorescence polarization. 340,000 tested, 0.5% active. inhibition, % at 5.96 µM. AID 504803. Q92743; in the data active = inhibition above about 36%;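 also: 0% = enzyme with DMSO and 100% = wells lacking enzyme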
PRMT1 inh – inhibitors of human PRMT1; inhibition, % at 2.79 µM; 370,000 tested, 1.3% active; recombinant PRMT1, activity-based probe fluorescence polarization; Q99873;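 active = inhibition above about 21% made by adding two undisclosed values, limit read from the data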
Target sequence (Q99873 whole entry, looked up): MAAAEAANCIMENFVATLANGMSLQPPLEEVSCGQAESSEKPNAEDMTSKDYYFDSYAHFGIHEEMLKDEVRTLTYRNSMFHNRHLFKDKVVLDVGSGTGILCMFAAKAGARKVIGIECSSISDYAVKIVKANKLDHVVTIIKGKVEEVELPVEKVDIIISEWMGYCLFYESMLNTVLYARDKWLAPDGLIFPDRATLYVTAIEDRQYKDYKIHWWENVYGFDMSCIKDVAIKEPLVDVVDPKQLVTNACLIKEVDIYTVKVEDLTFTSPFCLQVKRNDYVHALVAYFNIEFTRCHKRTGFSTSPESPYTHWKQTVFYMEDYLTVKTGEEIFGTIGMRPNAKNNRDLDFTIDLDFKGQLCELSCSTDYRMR
mABHD4 conf – confirmation of mouse ABHD4 inhibitors. shares compounds with ABHD4 inh. purified mABHD4, FP-Rh probe fluorescence polarization. inhibition, % at 8.92 µM. 1,800 tested, 55% active. AID 720658;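 active = mean inhibition across replicates above the hit cutoff set in the primary screen, cut at about 30% in these data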;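 also: 0% = wild-type ABHD4 with DMSO and 100% = catalytically dead S159A mutant with DMSO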
Numbers without * were called inactive; . = not tested or not shown.

SMILES	SIAE primary	ABHD4 inh	TCR CD3 inh	HTRA1 inhibitor	PRMT1 inh	mABHD4 conf
CCCCCCSc1cc(-c2nc3ccc(C)cn3c2NCc2ccccc2)ccc1OC	5	40*	6	-12	4	47*
CC(=O)N1CCC(=NNc2nc3ccccc3s2)CC1	9	33*	-5	10	4	14
COc1ccccc1CNC(=O)COC(=O)c1ccco1	-18	-10	2	4	-2	.
COc1ccc(-c2csc(Nc3ccc(S(=O)(=O)Nc4cc(C)on4)cc3)n2)cc1C	15	34*	6	-43	-1	29
O=C(CCN1C(=O)C2C3C=CC(C3)C2C1=O)NC1CCCCC1 (stereo not given)	-2	88*	7	-3	2	0
CC/C(=N\Nc1ccnc2cc(Cl)ccc12)c1ccc(O)cc1	8	0	4	5	12	.
O=C1C2C3C=CC(C4CC34)C2C(=O)N1/N=C/c1ccc(-c2ccc(F)cc2[N+](=O)[O-])o1 (stereo not given)	-2	3	-3	10	2	.
Cc1cc(NCc2ccccn2)n2ncc(-c3ccccc3)c2n1	0	45*	-8	12	1	47*
O=C(NCCCc1ccccc1)[C@H](CO)NC1(C(=O)NCCc2c[nH]c3ccccc23)CCCCC1	7	2	.	.	3	.
CCC(=O)N[C@H]1C[C@@H]2O[C@@H](CO)CC[C@@H]2O[C@@H]1CCc1ccc(-c2cccc(OC)c2)cc1	-4	-6	.	.	5	.
O=C(O)c1[nH]c2ccccc2c1C(c1ccccc1)c1c(C(=O)O)[nH]c2ccccc12	7	32*	9	10	1	38*
COc1ccc(N2COC3c4cccc5cccc(c45)C32)cc1 (stereo not given)	7	43*	0	8	12	-4
CN(C(=S)Nc1cccnc1)c1ccc(O)cc1	12	47*	15	22	33*	7
Cn1c(/N=C/c2c(O)ccc3ccccc23)nc2ccccc21	7	31*	2	29	10	4
COc1ccc(-c2cc(C(=O)OCC(=O)c3c(N)n(C)c(=O)n(C)c3=O)c3ccccc3n2)cc1	-10	2	0	-1	-5	.
Cc1cc(C)n(CC(=O)Nc2ccc3c(c2)OCO3)c(=O)c1C#N	4	31*	2	-5	-1	-8
O=C1C(Cl)=C(N2CCC(C(=O)O)CC2)C(=O)c2ccccc21	.	.	.	7	.	.
C(=N\Nc1nc2ccccc2[nH]1)/c1ccccn1	3	34*	-6	34	2	32*
C=CCN1[C@H](Cc2ccccc2)COc2cc(F)ccc2S1(=O)=O	-5	-3	.	.	-3	.
O=C(O)c1cccc(NS(=O)(=O)c2ccc3c(c2)C(=O)c2ccccc2C3=O)c1	-5	45*	-1	2	1	37*
COc1cc(CNc2ccc3[nH]c(=O)[nH]c3c2)ccc1OCc1ccccc1	9	30*	7	7	8	16
C#CCCN([C@@H](CC(C)C)C(=O)OC)S(=O)(=O)c1ccc(F)cc1Br	-2	-7	.	.	0	.
Nc1ccc2c(c1)C(=O)c1ccc(N)cc1-2	3	30*	5	16	5	37*
O=C(NN=C1CCN(Cc2ccccc2)CC1)c1cc2ccccc2cc1O	12	46*	9	36	-1	43*
C=CCN1C(=O)[C@@H](CC(=O)N2CCN(C(=O)OCC)CC2)[C@]2(C(=O)OC)CCCCC=C12	9	4	.	.	-1	.
SMILES	SIAE primary	ABHD4 inh	TCR CD3 inh	HTRA1 inhibitor	PRMT1 inh	mABHD4 conf
OCCOCCn1c(C(CO)Nc2nc(-c3ccc(F)cc3)cs2)nc2ccccc21 (stereo not given)	4	-6	-7	-6	1	.
Cc1cc(NCCCCCCCNc2cc(C)nc3cc([N+](=O)[O-])ccc23)c2ccc([N+](=O)[O-])cc2n1	4	32*	-10	8	-3	40*
CCN(CC)c1ccc(C=Nc2ccc(C)cc2)c(O)c1	-4	10	8	-5	1	.
O=C(Nc1sc(-c2ccccc2)cc1C(=O)O)c1ccccc1	-80	36*	1	-16	-1	37*
CCCCNc1c(-c2ccc(SC(C)CC)c(OC)c2)nc2ccc(C)cn12 (stereo not given)	9	36*	3	-19	2	47*
CCOC(=O)c1c(C)[nH]c2cc(Br)c(O)cc12	6	39*	3	0	1	60*
